Compound activity: PubChem BioAssay, several laboratories
In the library only some 2.2% were active in any assay of this set; here they are far more common.
KLK7 zymogen act = proKLK7 (human) activation, primary screen | P49862 | purified proKLK7, EDANS-DABCYL substrate fluorescence; 100% is mature enzyme control, 0% vehicle | activation, % at 7 µM | actives 0.9% (n = 370,000) | AID 652039;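 active = activation above the mean of all tested compounds plus 3 SD, computed per campaign excluding outliers beyond control limits, cut at about 13% in these data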
Neddyl block = cullin neddylation inhibition. P61081+Q13564. TR-FRET cullin neddylation, biochemical. calls only at 25 µM. actives 0.58% (n = 360,000); in the data active = inhibition above about 36%
MT1-MMP act inh = inhibitors of human MT1-MMP activation | HT1080 RFP-PRO-GFP cells, GFP/RFP ratio fluorescence, overnight; percent of plate control window, DMSO zero | GFP/RFP ratio change, % at 20 µM | P50281 | actives 0.061% (n = 360,000);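 active = GFP/RFP ratio change of at least 30% with cell ATP level not reduced by more than half and red fluorescence within 50% of control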
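Assay system: RFP-PRO-GFP reporter HT1080 cells; read-out basis: GFP/RFP fluorescence ratio; benchmarks: DMSO wells and RFP-L50D-GFP cells; doses: 20 µM single dose, 1% DMSO; schedule: overnight cell settling, then overnight compound exposure, 37 °C, 5% CO2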
SKN-1 block = inhibitors of C. elegans SKN-1. C. elegans VP596 Pgst-4::GFP/RFP ratio, acrylamide-induced, 24 h. inhibition, % at 21.8 µM. actives 0.49% (n = 360,000). AID 624304;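 active = interference check ratio from 0.5 to 1.5 plus GFP to RFP signal ratio inhibition reaching or exceeding a fixed threshold, cut at about 30% in these data, passing the limit was not always enough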
Tn6 DDE FP = disrupts Tn6 cyclic peptide binding to fibrin D-Dimer-E complex. Fibrin DD(E) TRITC-Tn6 fluorescence polarization displacement. inhibition, % at 8.3 µM. actives 0.21% (n = 370,000). AID 720509;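 active = inhibition above a per-campaign cutoff: mean of compounds within control limits plus 3 SD, cut at about 15% in these data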;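 also: 0% = median of all compound wells on the plate and 100% = blocking peptide control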
Target sequence (P02675 whole entry, looked up): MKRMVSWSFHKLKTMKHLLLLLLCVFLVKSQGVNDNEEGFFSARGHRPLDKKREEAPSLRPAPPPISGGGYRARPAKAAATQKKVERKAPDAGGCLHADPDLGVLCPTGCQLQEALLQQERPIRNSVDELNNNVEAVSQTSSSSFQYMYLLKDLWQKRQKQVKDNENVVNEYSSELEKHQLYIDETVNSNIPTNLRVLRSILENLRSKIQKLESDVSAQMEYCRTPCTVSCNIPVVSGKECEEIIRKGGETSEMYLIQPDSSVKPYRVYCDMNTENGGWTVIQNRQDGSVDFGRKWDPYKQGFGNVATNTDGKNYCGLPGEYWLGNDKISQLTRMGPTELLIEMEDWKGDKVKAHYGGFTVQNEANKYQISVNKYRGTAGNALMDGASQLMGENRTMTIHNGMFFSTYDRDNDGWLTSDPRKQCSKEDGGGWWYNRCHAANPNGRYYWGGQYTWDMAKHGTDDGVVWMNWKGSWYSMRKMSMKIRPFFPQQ
DDE Tn7 FP inh = disrupts Tn7 cyclic peptide binding to fibrin D-Dimer-E complex; P02675; FP displacement of FITC-Tn7 peptide from fibrin DD(E); 0% = median of compound wells per plate; inhibition, % at 8.3 µM; actives 0.13% (n = 370,000);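 active = inhibition above the mean of compounds falling within the control limits plus 3 SD of them, cut at about 14% in these data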;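 also: 0% = plate median of compound wells and 100% = 10 µM Aha-Tn7 peptide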
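Assay system: human fibrin DD(E). Input: DD(E) 2 µM final. Medium: Tris buffer with calcium and detergent, pH 7.8. Compound dosing: single point at 8.3 µM. Timing: 10 min plus 3 h, room temperature. Technique: fluorescence polarization of the labelled Tn7 tracer. Read-out: percent inhibition. Replicates: singlicate testing.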
An asterisk follows results filed as active; i = inactive; . = no result given; + = active, no number.

SMILES	KLK7 zymogen act	Neddyl block	MT1-MMP act inh	SKN-1 block	Tn6 DDE FP	DDE Tn7 FP inh
CCc1nn2c(N3CCOCC3)cc(C)nc2c1-c1ccc(F)cc1	-1	i	-10	13	-2	-9
Oc1c(C(Nc2cccc(C(F)(F)F)c2)c2cccnc2)ccc2cccnc12 (stereo unspecified)	0	+	6	-14	-3	7
COc1ccc(C(=O)NNC(=S)NC(=O)c2ccc(F)cc2)cc1Br	0	i	4	15	-1	-2
O=C(c1ccccc1NS(=O)(=O)c1ccccc1)N1CCCCCC1	0	i	-1	11	2	-4
COc1ccc(-c2c(C)oc3c(CN4CCN(CCO)CC4)c(O)ccc3c2=O)cc1OC	11	.	2	16	-8	-2
COc1cc2c(cc1OC)CN(C(=O)c1ccc(N3CCCC3)c([N+](=O)[O-])c1)CC2	2	i	4	13	-1	4
COc1ccc(N(CC(=O)NC2CCCCC2)C(=O)CNC(=O)c2cccs2)cc1	0	i	0	41*	-2	6
CCCCSc1ccc2nc(-c3ccc(C#N)cc3)cn2c1	-10	i	-2	23	0	1
COc1ccc(-c2cc(=O)c3cc(O)ccc3o2)cc1	0	+	1	1	4	0
O=C(N/N=C/c1ccccn1)c1cc(-c2ccc(Br)cc2)nc2ccccc12	1	+	5	11	-9	-1
CCCS(=O)(=O)N1CCC(C(=O)NCc2cccnc2)CC1	0	i	6	52*	3	-3
CCCCN(CC)Cc1c(O)ccc2c(-c3ccccc3)cc(=O)oc12	7	+	-4	18	-8	-3
COc1cc(NC(=S)N2CCN(S(=O)(=O)c3ccc(C)cc3)CC2)cc(OC)c1	-1	i	-2	10	2	-5
CCN1C(=O)CC(N2CCOCC2)C1=O (stereo unspecified)	0	i	-4	-3	4	-2
Oc1ccc(C[C@H]2CNC(=S)N2CC2CCCN2C[C@H](Cc2ccc(O)cc2)N2C[C@H](Cc3ccc(O)cc3)N(CC3CCCCC3)C2=S)cc1 (stereo partly specified)	-1	i	-4	11	26*	6
COc1cc2c(cc1OC)C(c1cccs1)NCC2 (stereo unspecified)	0	i	-5	5	-10	5
O=C(/C=C/c1cccs1)c1ccc(N2CCOCC2)cc1	1	i	-1	36*	-7	3
Fc1ccc(Nc2cccc3nccnc23)cc1	0	i	2	45*	0	8
CCNC(=O)N(C(=O)NCC)n1c(C)nnc1C	16*	i	2	14	1	-3
COc1cc(NS(=O)(=O)c2ccc(Br)cc2)c(OC)cc1NC(=O)c1ccco1	1	i	-2	48*	0	4
COc1cc(NC(=O)N[C@@H](Cc2c[nH]c3ccccc23)C(=O)O)c(C(=O)O)cc1OC	-2	+	0	9	-1	0
O=C(CSc1nc2ccccc2s1)N1CCOCC1	0	i	3	-23	4	-7
CCOC(=O)CN1CCCc2nc(C)c(C)cc21	29*	.	.	.	8	4
O=C(/C=C/c1ccc(Br)cc1)c1ccc(NC2=NCCCS2)cc1	-3	i	-11	83*	-7	-5
COc1cc(/C=N/N2C(=O)CSC2=S)cc(Br)c1O	1	i	-43	43*	-8	-6
SMILES	KLK7 zymogen act	Neddyl block	MT1-MMP act inh	SKN-1 block	Tn6 DDE FP	DDE Tn7 FP inh
CCC(=O)N1N=C(c2cccs2)CC1c1ccc(C)cc1 (stereo unspecified)	0	+	-4	-4	0	9
C#CCn1c(=NC(=O)c2ccc(S(=O)(=O)N3CCc4ccccc4C3)cc2)sc2cc(S(N)(=O)=O)ccc21	.	i	-13	0	.	.
O=C(CCNS(=O)(=O)c1cccc2nonc12)N1CCN(c2cccc(Cl)c2)CC1	0	i	-3	4	4	6
Cc1cc(-c2ccco2)n2c(nc3ccccc32)c1C#N	-2	i	-20	-11	-2	-4
CN(CC(=O)Nc1cccc(F)c1)C(=O)CC1CC2CCC1C2 (stereo unspecified)	0	i	1	36*	2	9
Cc1nn(C2CC(O)C(O)C(CO)O2)c(=O)[nH]c1=O (stereo unspecified)	0	i	2	-3	-1	11
CC(C)CCNC(=O)NC(=O)COC(=O)/C=C/c1cnc2ccccc2n1	0	i	-4	37*	3	2
COC(=O)c1cc2occc2n1Cc1cccc(C)c1	0	i	-3	11	-3	-5
O=C(Nc1ccccc1)OCCCc1ccccc1	0	i	2	35*	5	-7
O=c1c2ccccc2nc(-c2ccccc2)n1O	1	i	2	4	16*	10
O=C(O)c1ccccc1-c1ccccc1C(=O)Nc1ccc2c(c1)oc(=O)c1ccccc12	-1	.	1	36*	7	-4
Cc1c(N=C2N=C(NC(=O)c3cccs3)c3ccccc32)c(=O)n(-c2ccccc2)n1C	0	i	-151	39*	-11	-7
Clc1ccc(CSc2ncn(-c3ccccc3)n2)cc1	0	i	-4	77*	-4	0
CN1CCN(c2ncnc3c2[nH]c2ccc(F)cc23)CC1	20*	.	-1	2	3	-1
Nc1cc(Cl)ccc1C(=O)OCC(=O)NCc1cccs1	2	+	0	-21	8	-4
OC(c1ccccc1)(c1ccccc1)c1nccn1-c1ccccc1	1	i	-5	-9	-4	-1
Cc1ccc(CNC(=O)Cn2nnc(C(=O)Nc3ccc(Br)cc3)c2N)cc1	0	i	-2	15	3	-5
Cn1c(=O)c(=O)n(C)c2cc(N3CCCCC3)c(NS(=O)(=O)c3ccc(Br)cc3)cc21	2	i	-3	-7	-3	-7
CCc1ccccc1NC(=O)c1sc2nc(C)cc(C)c2c1N	2	i	-2	-6	-5	-1
Cc1ccccc1CN1CCC(n2nccc2NC(=O)c2ccc3c(c2)OCO3)CC1	1	i	0	20	3	5
COc1ccc(C2C(C#N)=C(SC)NC3=C2C(=O)CC(C)(C)C3)cc1 (stereo unspecified)	1	i	0	-11	-2	0
CC(C)n1ncc2c(C(=O)NCC(=O)Nc3ccccc3Br)cc(C3CC3)nc21	.	+	1	8	.	.
